Test results as given in ChEMBL document CHEMBL3244139, “Antiarrhythmic activity of p-hydroxy-N-(2-diethylaminoethyl) benzamide (the p-hydroxy isostere of procainamide) in dogs and mice” (J Med Chem, 1977).
Each block holds one compound with its values, some of them ahead of it.

How the values were obtained:
Mus musculus [1] = test: Antiarrhythmic activity in ICR mouse assessed as protection against chloroform-induced ventricular fibrillation at 233 to 240 mg/kg, ip; type: functional, Heart; conditions: dose mg/kg 233-240; route intraperitoneal
Summary of the method: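 ICR male mice, 28-35 days old, average weight 25 g, dosed ip. After 10 min they were placed in a chloroform jar and anesthetized. A mouse counted as protected if no intermittent or continuous ventricular fibrillation appeared before breathing ceased. Definite fibrillation counted as unprotected even if it later changed rhythm. Eight mice per dose.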

Canis familiaris [2] = test: Antiarrhythmic activity in aconitine-induced mongrel dog arrhythmic model assessed as decrease in ventricular rate rate at 50 +/- 24 mg/kg, iv after 20 +/- 3 mins from end of infusion (reference value: 205 +/- 65 BPM); type: functional, Canis lupus familiaris, Heart
[3] = Stability in human plasma assessed as hydrolysis at 20 ug/ml after 5 mins at room temperature; type: ADME, cell-free; conditions: read-out: Drug degradation
Summary of the method: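 Ester at 20 µg/ml held in fresh human plasma for 5 min at room temperature. Comparison conditions: plasma plus 10^-5 M physostigmine, and saline. Standards extracted and measured by TLC densitometry.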

Canis familiaris [4] = test: Antiarrhythmic activity in aconitine-induced mongrel dog arrhythmic model assessed as mean arterial blood pressure measured at end of infusion at 50 +/- 24 mg/kg, iv (reference value: 70 +/- 8 mmHg); type: functional, Canis lupus familiaris, Artery
Canis familiaris [5] = test: Antiarrhythmic activity in aconitine-induced mongrel dog arrhythmic model assessed as atrial rate at 50 +/- 24 mg/kg, iv after 20 +/- 3 mins from end of infusion; type: functional, Canis lupus familiaris, Heart
Canis familiaris [6] = test: Antiarrhythmic activity in aconitine-induced mongrel dog arrhythmic model assessed as atrial rate measured at end of infusion at 50 +/- 24 mg/kg, iv; type: functional, Canis lupus familiaris, Heart
Plasma [7] = test: Plasma concentration in mongrel dog at 50 +/- 24 mg/kg, iv; type: ADME, organism-based, Canis lupus familiaris; design: route intravenous; conditions: in vivo
Summary of the method: (§1)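 Plasma withdrawn from each aconitine-treated dog when iv infusion was discontinued; drug measured by TLC densitometry.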

Canis familiaris [8] = test: Antiarrhythmic activity in aconitine-induced mongrel dog arrhythmic model assessed as decrease in ventricular rate rate measured at end of infusion at 50 +/- 24 mg/kg, iv (reference value: 205 +/- 65 BPM); type: functional, Canis lupus familiaris, Heart
Plasma [9] = test: Drug metabolism in mongrel dog assessed as ester of p-acetoxy-N-(2-diethylaminoethyl)benzamide level in plasma; type: ADME, cell-free, Canis lupus familiaris
Summary of the method: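 Dog plasma taken at end of infusion was extracted as for the phenol but without internal standard. Spotted on silica gel F254 TLC, developed with acetone-methanol (1:1), and quantified by densitometry.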

[10] = Antiarrhythmic activity in mongrel dog Purkinje fiber assessed as rate of phase 0 depolarization (dV/dt) at 20 ug/ml by Single Cell Potentials/electrophysiological technique (reference value: 474 +/- 57 V/s); type: functional, Canis lupus familiaris
[11] = Antiarrhythmic activity in mongrel dog Purkinje fiber assessed as 50% repolarization time at 10 ug/ml by Single Cell Potentials/electrophysiological technique (reference value: 244 +/- 15 ms); type: functional, Canis lupus familiaris
Mus musculus [12] = test: Antiarrhythmic activity in ip dosed ICR mouse assessed as protection against chloroform-induced ventricular fibrillation; type: functional; conditions: Heart
Summary of the method: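 Male ICR mice, 28-35 days, mean 25 g, given drug ip, then after 10 min exposed to chloroform in a jar until breathing stopped. Protection meant no intermittent or continuous ventricular fibrillation at any point. Eight mice per dosage interval.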

Canis familiaris [13] = test: Antiarrhythmic activity in aconitine-induced mongrel dog arrhythmic model assessed as decrease in ventricular rate rate at 48 +/- 38 mg/kg, iv after 17 +/- 16 mins from end of infusion (reference value: 205 +/- 65 BPM); type: functional, Canis lupus familiaris, Heart
[14] = Antiarrhythmic activity in mongrel dog Purkinje fiber assessed as 90% repolarization time at 10 ug/ml by Single Cell Potentials/electrophysiological technique (reference value: 274 +/- 30 ms); type: functional, Canis lupus familiaris
Canis familiaris [15] = test: Antiarrhythmic activity in aconitine-induced mongrel dog arrhythmic model assessed as atrial rate at 48 +/- 38 mg/kg, iv after 17 +/- 16 mins from end of infusion; type: functional, Canis lupus familiaris, Heart
[16] = Antiarrhythmic activity in mongrel dog Purkinje fiber assessed as 50% repolarization time at 20 ug/ml by Single Cell Potentials/electrophysiological technique (reference value: 223 +/- 11 ms); type: functional, Canis lupus familiaris
[17] = Antiarrhythmic activity in mongrel dog Purkinje fiber assessed as spontaneous intrinsic rate at 20 ug/ml by Single Cell Potentials/electrophysiological technique (reference value: 35 +/- 7 BPM); type: functional, Canis lupus familiaris
[18] = Toxicity in ip dosed ICR mouse assessed as acute mortality; type: organism-based; conditions: in vivo
Summary of the method: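 Male ICR mice, 28-35 days old (av wt 26 g), in groups of ten per dose level, given drug ip. Deaths recorded at 10, 15, 30, 60, 120 and 210 min after injection to set acute mortality.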

[19] = Antiarrhythmic activity in mongrel dog Purkinje fiber assessed as rate of phase 0 depolarization (dV/dt) at 10 ug/ml by Single Cell Potentials/electrophysiological technique (reference value: 491 +/- 40 V/s); type: functional, Canis lupus familiaris
Canis familiaris [20] = test: Antiarrhythmic activity in aconitine-induced mongrel dog arrhythmic model assessed as atrial rate measured at end of infusion at 48 +/- 38 mg/kg, iv; type: functional, Canis lupus familiaris, Heart
[21] = Therapeutic index, ratio of LD50 for ICR mouse assessed as acute mortality to ED50 for protection against chloroform-induced ventricular fibrillation in ICR mouse; type: organism-based, Cardiac ventricle; conditions: in vivo, read-out: Ratio LD50/ED50
Summary of the method: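 Male ICR mice, 28-35 days old, dosed ip. For ED50, 8 mice per dose went into a chloroform jar 10 min after dosing and were kept there until breathing stopped; mice with no intermittent or continuous ventricular fibrillation counted as protected. ED50 was derived by Litchfield-Wilcoxon. LD50 came from acute mortality in 10 mice per dose. Index reported as LD50/ED50.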

[22] = Antiarrhythmic activity in mongrel dog Purkinje fiber assessed as 90% repolarization time at 20 ug/ml by Single Cell Potentials/electrophysiological technique (reference value: 284 +/- 12 ms); type: functional, Canis lupus familiaris
[23] = Antiarrhythmic activity in mongrel dog Purkinje fiber assessed as spontaneous intrinsic rate at 10 ug/ml by Single Cell Potentials/electrophysiological technique (reference value: 33 +/- 5 BPM); type: functional, Canis lupus familiaris
Canis familiaris [24] = test: Antiarrhythmic activity in aconitine-induced mongrel dog arrhythmic model assessed as mean arterial blood pressure measured at end of infusion at 48 +/- 38 mg/kg, iv (reference value: 70 +/- 8 mmHg); type: functional, Canis lupus familiaris, Artery
Canis familiaris [25] = test: Antiarrhythmic activity in aconitine-induced mongrel dog arrhythmic model assessed as decrease in ventricular rate rate measured at end of infusion at 48 +/- 38 mg/kg, iv (reference value: 205 +/- 65 BPM); type: functional, Canis lupus familiaris, Heart
Plasma [26] = test: Plasma concentration in mongrel dog at 48 +/- 38 mg/kg, iv; type: ADME, organism-based, Canis lupus familiaris; design: route intravenous; conditions: in vivo; summary of the method: as §1

Structure (SMILES): CCN(CC)CCNC(=O)c1ccc([N+](=O)[O-])cc1.Cl
Activity (Mus musculus [1]): 38%

metabolised at 5 min, 20 ug/ml [3]: 60% | Cp (Plasma [7]): < 0.5 µg/mL
Structure (SMILES): CCN(CC)CCNC(=O)c1ccc(OC(C)=O)cc1.Cl
Activity (Canis familiaris [2]): 183 bpm | Activity (Canis familiaris [4]): 70 mmHg | Activity (Canis familiaris [5]): 373 bpm | Activity (Canis familiaris [6]): 173 bpm | Activity (Canis familiaris [8]): 173 bpm | Drug metabolism (Plasma [9]): < 0.5 µg/mL

Structure (SMILES): CCN(CC)CCNC(=O)c1ccc(N)cc1.Cl [PROCAINAMIDE HYDROCHLORIDE]
Activity [10]: 411 V/s | Time [11]: 265 ms | ED50 (Mus musculus [12]): 137 mg/kg | Activity (Canis familiaris [13]): 215 bpm | Time [14]: 334 ms | Activity (Canis familiaris [15]): 283 bpm | Time [16]: 239 ms | Activity [17]: 23 bpm | LD50 [18]: 255 mg/kg | Activity [19]: 421 V/s | Activity (Canis familiaris [20]): 225 bpm | selectivity ratio [21]: 1.8 | Time [22]: 316 ms | Activity [23]: 24 bpm | Activity (Canis familiaris [24]): 68 mmHg | Activity (Canis familiaris [25]): 203 bpm | Cp (Plasma [26]): 118 µg/mL
